The text below walks through data of ChEMBL document CHEMBL1127638, “Dibasic (amidinoaryl)propanoic acid derivatives as novel blood coagulation factor Xa inhibitors” (J Med Chem, 1994).

The IC50 is the midpoint of a concentration-inhibition curve.

The nature of test [1]: In vitro evaluation for the concentration needed to double the Plasma recalcification clotting time. Type of test: functional, Homo sapiens. The procedure, abridged:
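Human plasma incubated with saline or inhibitor in saline for 2 min at 37 °C. Clotting started with 20 mM CaCl2 solution. Result given as the concentration that doubles plasma clotting time (CT2).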

The target of a further test is Coagulation factor X (Homo sapiens, UniProt P00742). The test is described as follows: In vitro evaluation for the concentration needed for inhibiting factor Xa by 50%.
Sequence of Coagulation factor X (P00742 41-179 limits assumed): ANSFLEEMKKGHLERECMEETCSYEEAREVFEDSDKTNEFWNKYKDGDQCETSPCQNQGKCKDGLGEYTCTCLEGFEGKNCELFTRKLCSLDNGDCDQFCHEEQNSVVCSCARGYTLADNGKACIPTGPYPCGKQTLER
Sequence of Coagulation factor X (P00742 235-488 limits assumed): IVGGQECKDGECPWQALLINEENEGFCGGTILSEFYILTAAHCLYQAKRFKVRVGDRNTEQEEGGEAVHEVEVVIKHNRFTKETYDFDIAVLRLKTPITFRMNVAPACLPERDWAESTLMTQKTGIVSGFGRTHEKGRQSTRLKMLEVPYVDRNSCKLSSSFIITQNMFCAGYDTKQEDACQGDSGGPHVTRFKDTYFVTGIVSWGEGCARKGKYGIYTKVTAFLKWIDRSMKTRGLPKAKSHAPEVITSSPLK
In another test the target is Prothrombin (Homo sapiens, UniProt P00734). The test is described as follows: In vitro evaluation for the concentration needed for inhibiting thrombin by 50%.
For test [2], the system named is Rattus norvegicus. Description: Ex vivo anticoagulant activity was measured by calculating the Activated partial thromboplastin time at 4 hr by dose of 300 mg/kg on oral administration in male Wistar rat. Type of test: functional. The procedure, abridged:
(§1)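 Male Wistar rats (200-250 g), fasted overnight, given compound dissolved in water by stomach tube. Anesthetized with sodium thiopental (100 mg/kg, ip) 15 min after dosing. Jugular vein blood taken into trisodium citrate at several time points and centrifuged to platelet-poor plasma. APTT read after mixing plasma with saline and Platerin Plus activator, clotting started with 20 mM CaCl2. Reported as test/control ratio, mean ± SE, n = 4-5.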

Test [3] relates to Rattus norvegicus. The test is described as follows: Ex vivo anticoagulant activity was measured by calculating the Activated partial thromboplastin time at 0.5 hr by dose of 300 mg/kg on oral administration in male Wistar rat. Type of test: functional. In a few lines:
as §1

Test [4] concerns Rattus norvegicus. The test is described as follows: Ex vivo anticoagulant activity was measured by calculating the Activated partial thromboplastin time at 1 hr by dose of 300 mg/kg on oral administration in male Wistar rat. Type of test: functional. In a few lines:
as §1

Test [5] deals with Rattus norvegicus. Description: Ex vivo anticoagulant activity was measured by calculating the Activated partial thromboplastin time at 2 hr by dose of 300 mg/kg on oral administration in male Wistar rat. Type of test: functional. The procedure, abridged:
as §1

Test [6] deals with Rattus norvegicus. Description: Ex vivo anticoagulant activity was measured by calculating the Activated partial thromboplastin time (test/control) at 4 hr by dose of 100 mg/kg on oral administration in male Wistar rat. Type of test: functional. The procedure, abridged:
as §1

Test [7] deals with Rattus norvegicus. Description: Ex vivo anticoagulant activity was measured by calculating the Activated partial thromboplastin time (test/control) at 2 hr by dose of 100 mg/kg on oral administration in male Wistar rat. Type of test: functional. In a few lines: as §1
The test system of test [8] is Rattus norvegicus. Description: Ex vivo anticoagulant activity was measured by calculating the Activated partial thromboplastin time (test/control) at 0.5 h by dose of 100 mg/kg on oral administration in male Wistar rat. Type of test: functional. In a few lines:
as §1

Test [9] concerns Rattus norvegicus. Description: Ex vivo anticoagulant activity was measured by calculating the Activated partial thromboplastin time (test/control) at 1 hr by dose of 100 mg/kg on oral administration in male Wistar rat. Type of test: functional. In a few lines: as §1

`CC(=N)N1CC[C@H](Oc2ccc(C(Cc3ccc4ccc(C(=N)N)cc4c3)C(=O)O)cc2)C1` (some centres not stated): in test [1], the CT2 is 1.3 µM.
For the molecule `CCOC(=O)C(Cc1cc2ccc(C(=N)N)cc2o1)c1ccc(O[C@H]2CCNC2)cc1` (some centres not stated), the CT2 in [1] came out at 8.3 µM. In addition, the IC50 against Coagulation factor X turned out to be 1.7 µM; against Prothrombin, 36 µM.
For the molecule `CC(=N)N1CC[C@H](Oc2ccc(C(Cc3cc4ccc(C(=N)N)cc4o3)C(=O)O)cc2)C1` (some centres not stated), the CT2 in test [1] stood at 5.6 µM. The values for the concentration for half-maximal inhibition (IC50) on Coagulation factor X and on Prothrombin were 0.84 µM and greater than 400 µM, respectively.
For the molecule `CC(=N)N1CC[C@H](Oc2ccc(CCc3cc4cc(C(=N)N)ccc4o3)cc2)C1`, the CT2 in test [1] worked out at 1.2 µM. Further, the values for the IC50 against Coagulation factor X and against Prothrombin were 0.64 µM and 4 µM, respectively.
Turning to `CCOC(=O)C(Cc1ccc2cc(C(=N)N)ccc2c1)c1ccc(O[C@H]2CCNC2)cc1` (some centres not stated), the CT2 in [1] was 12.4 µM. For the same molecule, the results for the IC50 against Coagulation factor X and against Prothrombin were 4.2 µM and 38 µM, respectively.
Turning to `N=C(N)c1ccc2oc(CCc3ccc(O[C@H]4CCNC4)cc3)cc2c1`, in test [1], the CT2 is 7.5 µM. The figures for the 50% inhibitory concentration (IC50) against Coagulation factor X and at Prothrombin were 0.94 µM and 100 µM, respectively.
In the case of `N=C(N)c1ccc2oc(CC(C(=O)O)c3ccc(O[C@H]4CCNC4)cc3)cc2c1` (some centres not stated), in test [1], the CT2 worked out at 14 µM. Also, the Tested/Control was 1.2 in the test with Rattus norvegicus [2], 1.28 in the test on Rattus norvegicus [3], 1.4 in the test with Rattus norvegicus [4] and 1.25 in the test on Rattus norvegicus [5]. At Prothrombin, this molecule showed a half-inhibitory concentration (IC50) of 230 µM.
Consider `CC(=N)N1CC[C@H](Oc2ccc([C@H](Cc3ccc4ccc(C(=N)N)cc4c3)C(=O)O)cc2)C1` [DX-9065A], for which, in test [1], the CT2 came to 0.5 µM. For the same molecule, the Tested/Control in the test with Rattus norvegicus [6] is listed as 1.28; with Rattus norvegicus [7], 1.48; with Rattus norvegicus [8], 1.63; in the test on Rattus norvegicus [9], 1.51.
`N=C(N)c1ccc2oc(C(Cc3ccc(O[C@H]4CCNC4)cc3)C(=O)O)cc2c1` (some centres not stated): the CT2 in test [1] was 14 µM. Further, the Tested/Control in the test on Rattus norvegicus [2] is recorded as 1.16; in the test on Rattus norvegicus [4], 1.33; in the test with Rattus norvegicus [5], 1.15. For the same molecule, the IC50 against Coagulation factor X was 45 µM; against Prothrombin it was 9 µM.
Consider `CCOC(=O)C(Cc1ccc2ccc(C(=N)N)cc2c1)c1ccc(O[C@H]2CCNC2)cc1` (some centres not stated), for which the CT2 in test [1] was 3.2 µM. Further, the IC50 against Coagulation factor X is 0.31 µM; on Prothrombin, greater than 600 µM.
As for `CC(=N)N1CC[C@H](Oc2ccc(C(Cc3cc4cc(C(=N)N)ccc4o3)C(=O)O)cc2)C1` (some centres not stated), the CT2 in [1] is 6 µM. Besides, the figures for the IC50 at Coagulation factor X and against Prothrombin were 0.5 µM and 15 µM, respectively.
The corresponding values for `N=C(N)c1ccc2ccc(CC(C(=O)O)c3ccc(O[C@H]4CCNC4)cc3)cc2c1` (some centres not stated) are 3.2 µM, 0.2 µM and greater than 1600 µM.
`N=C(N)c1ccc2cc(CC(C(=O)O)c3ccc(O[C@H]4CCNC4)cc3)ccc2c1` (some centres not stated): the CT2 in test [1] turned out to be 22 µM. Further, the IC50 is 4.1 µM on Coagulation factor X and greater than 100 µM against Prothrombin.
Take `CCOC(=O)C(Cc1cc2cc(C(=N)N)ccc2o1)c1ccc(O[C@H]2CCNC2)cc1` (some centres not stated): in [1], the CT2 was determined as 20 µM. Besides, the Tested/Control in the test with Rattus norvegicus [2] was 1.21; in the test on Rattus norvegicus [3] it was 1.17; with Rattus norvegicus [4], 1.17; in the test on Rattus norvegicus [5] it was 1.19. Further, the half-inhibitory concentration (IC50) on Coagulation factor X was 1 µM; against Prothrombin, 21 µM.
Turning to `CC(=N)N1CC[C@H](Oc2ccc(C(Cc3ccc4cc(C(=N)N)ccc4c3)C(=O)O)cc2)C1` (some centres not stated), in test [1], the CT2 was 4.4 µM.
With `CC(=N)N1CC[C@H](Oc2ccc([C@@H](Cc3ccc4ccc(C(=N)N)cc4c3)C(=O)O)cc2)C1`, the CT2 in [1] was 6 µM.
With `CCOC(=O)C(Cc1ccc(O[C@H]2CCNC2)cc1)c1cc2cc(C(=N)N)ccc2o1` (some centres not stated), the CT2 in [1] came to 31 µM. For the same molecule, the Tested/Control is recorded as 1.05 in the test on Rattus norvegicus [2], 0.98 in the test with Rattus norvegicus [3], 1.3 with Rattus norvegicus [4] and 1.11 in the test on Rattus norvegicus [5]. Also, the IC50 at Coagulation factor X is 52 µM; at Prothrombin it was 20 µM.
On to `N=C(N)c1ccc2cc(CC(C(=O)O)c3ccc(O[C@H]4CCNC4)cc3)oc2c1` (some centres not stated), for which, in test [1], the CT2 came to 16 µM. In addition, the IC50 against Coagulation factor X is 1.7 µM; on Prothrombin it was greater than 1000 µM.
Turning to `N=C(N)c1ccc2oc(CCc3cc4cc(C(=N)N)ccc4o3)cc2c1`, in test [1], the CT2 stood at 1.6 µM. Besides, the IC50 is 0.1 µM at Coagulation factor X and 5 µM against Prothrombin.
